Data set [1] concerns the target BK receptors. Briefly: Radioligand competition binding assay with [3H]BK in rat brain membranes. The note with it: for log[IC50], BK receptors, [3H]BK / IC50: pH 6.8, rat brain membranes, 1 nM [3H]BK; for IC50: read-out: IC50, BK receptors, [3H]BK; for affinity at the BK receptors (in words): D-amino acid substitutions.
Data set [2] in a line: In vitro stability in rat plasma. The note with it: rat; for half-life: plasma, t1/2 in rat plasma, 37 °C. The data set is classed as in vitro ADME.
Data set [3] concerns the target BK receptors. The note with it: competition assay using 1 nM [3H]DALKD, cited from earlier work.
The nature of data set [4]: In vitro stability in human plasma. The data set is classed as in vitro ADME. As to conditions: human plasma. A digest of the protocol:
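Test compound stock (50 mg/mL in water) was diluted 5-fold into lithium-heparin human plasma and incubated at 37 °C. Samples were taken at 1, 2, 4, 6, 12 and 24 h, quenched with EtOH and centrifuged. Supernatant was run on C-18 RP-HPLC (10–90% acetonitrile, 40 min). t1/2 = 0.693/b, where b is the slope of ln(fraction parent remaining) versus time. Three independent experiments.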

Data set [5] relates to naïve rats. The experiment in a line: von Frey filament and Infra-Red tests in naïve rats. The data set is classed as in vivo, rat. As to conditions: i.th. injection 3 nmol, alone. A digest of the protocol:
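Nonfasted male Sprague-Dawley rats (250–300 g) carried i.th. catheters placed through the atlanto-occipital membrane to lumbar level under ketamine/xylazine (80/12 mg/kg i.p.). Naïve rats received Dyn A-(2–13) with or without test compound (3 nmol/5 µL i.th.). Tests were run every 20 min up to 120 min. Infrared paw withdrawal latency was calibrated to ~20 s on the uninjured paw; von Frey thresholds used the up-down/Dixon method. One-way ANOVA, p ≤ 0.05.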

Read-outs that look alike come from different tables or passages of the source. Where a SMILES comes first, the peptide text is derived from it. [ ]: non-standard residue; d: D form. Oic = O=C(O)[C@@H]1C[C@@H]2CCCC[C@@H]2N1; dTic = O=C(O)[C@H]1Cc2ccccc2CN1; 2Thi = N[C@@H](Cc1cccs1)C(=O)O; Nle = CCCC[C@H](N)C(=O)O; Orn = NCCC[C@H](N)C(=O)O

The IC50 is the concentration at which inhibition is half-maximal. With `CCCC[C@H](NC(=O)[C@@H](N)Cc1ccccc1)C(=O)N[C@@H](CCCNC(=N)N)C(=O)N[C@H](C(=O)N[C@@H](CCCNC(=N)N)C(=O)N1CCC[C@H]1C(=O)N[C@@H](CCCCN)C(=O)O)[C@@H](C)CC` [compound 2, H-Phe-Nle-Arg-Ile-Arg-Pro-Lys-OH], in data set [1], the “log[IC50], BK receptors, [3H]BK” value is −6.79 ± 0.10 and the IC50 is 0.16 µM.
Take `CCCC[C@H](NC(=O)[C@H](CCCNC(=N)N)NC(=O)[C@H](CC(C)C)NC(=O)[C@@H](N)Cc1ccccc1)C(=O)N[C@@H](CCCNC(=N)N)C(=O)N1CCC[C@H]1C(=O)N[C@@H](CCCCN)C(=O)O` [compound 3, H-Phe-Leu-Arg-Nle-Arg-Pro-Lys-OH] (H-FLR[Nle]RPK-OH): the “log[IC50], BK receptors, [3H]BK” value in data set [1] is reported as −7.05 ± 0.09.
As usually defined, the half-life is how long it takes for the measured level to halve. What is called share remaining is the share of the starting amount still present when the sample was taken. Read a high share remaining as less turnover. In turn, `CCCC[C@H](NC(=O)[C@H](CCCNC(=N)N)NC(=O)[C@H](CCCC)NC(=O)[C@@H](N)Cc1ccccc1)C(=O)N[C@@H](CCCNC(=N)N)C(=O)N1CCC[C@H]1C(=O)N[C@@H](CCCNC(=N)N)C(=O)O` [compound 4, H-Phe-Nle-Arg-Nle-Arg-Pro-Arg-OH] (H-F[Nle]R[Nle]RPR-OH) had a half-life in data set [2] (24 h study) of 1.2 h. Further, the share remaining at 24 h, 10 mg/mL in data set [2] (rat plasma) turned out to be 0%. The “log[IC50], BK receptors” value in data set [3] is listed as −7.06 ± 0.10. Also, the IC50 in data set [3] (read-out: IC50, BK receptors) is 0.086 µM.
Molecule `CCCC[C@H](NC(=O)[C@H](Cc1ccccc1)NC(C)=O)C(=O)N[C@@H](CCCNC(=N)N)C(=O)N[C@@H](CCCC)C(=O)N[C@@H](CCCNC(=N)N)C(=O)N1CCC[C@H]1C(=O)N[C@@H](CCCNC(=N)N)C(=O)O` [compound 5, Ac-Phe-Nle-Arg-Nle-Arg-Pro-Arg-OH] (Ac-F[Nle]R[Nle]RPR-OH) gave a half-life in data set [2] (24 h study) of 3.4 h. Further, the share remaining at 24 h, 10 mg/mL in data set [2] (rat plasma) is 0%.
On to `CC[C@H](C)[C@H](NC(=O)[C@H](CCCN)NC(=O)[C@H](CC(C)C)NC(=O)[C@@H](N)Cc1ccccc1)C(=O)N[C@@H](CCCN)C(=O)N1CCC[C@H]1C(=O)N[C@@H](CCCN)C(=O)O` [compound 6, H-Phe-Leu-Orn-Ile-Orn-Pro-Orn-OH] (H-FL[Orn]I[Orn]P[Orn]-OH), for which, in data set [1], the “log[IC50], BK receptors, [3H]BK” value is recorded as −6.29 ± 0.12 and the IC50 came out at 0.51 µM.
Turning to `CC[C@H](C)[C@H](NC(=O)[C@H](CCCNC(=N)N)NC(=O)[C@H](CC(C)C)NC(=O)[C@@H](N)Cc1ccccc1)C(=O)N[C@@H](CCCNC(=N)N)C(=O)N1Cc2ccccc2C[C@@H]1C(=O)N[C@@H](CCCCN)C(=O)O` [compound 8, H-Phe-Leu-Arg-Ile-Arg-D-Tic-Lys-OH] (H-FLRIR[dTic]K-OH), in data set [1], the half-inhibitory concentration (IC50) was over 10 µM.
As for `CC[C@H](C)[C@H](NC(=O)[C@H](CCCNC(=N)N)NC(=O)[C@H](CC(C)C)NC(=O)[C@@H](N)Cc1ccccc1)C(=O)N[C@@H](CCCNC(=N)N)C(=O)N1[C@H](C(=O)N[C@@H](CCCCN)C(=O)O)C[C@@H]2CCCC[C@@H]21` [compound 10, H-Phe-Leu-Arg-Ile-Arg-Oic-Lys-OH] (H-FLRIR[Oic]K-OH), in data set [1], the “log[IC50], BK receptors, [3H]BK” value was −5.82 ± 0.10 and the concentration for half-maximal inhibition (IC50) amounted to 1.5 µM.
With `CC[C@H](C)[C@H](NC(=O)[C@H](CCCNC(=N)N)NC(=O)[C@H](CC(C)C)NC(=O)[C@@H](N)Cc1ccccc1)C(=O)N[C@@H](CCCNC(=N)N)C(=O)N1CCC[C@H]1C(=O)N[C@H](CCCCN)C(=O)O` [compound 11, H-Phe-Leu-Arg-Ile-Arg-Pro-D-Lys-OH], in data set [2] (rat plasma), the amount remaining at 24 h, 10 mg/mL came out at 0%. Besides, in data set [1], the “log[IC50], BK receptors, [3H]BK” value was −6.03 ± 0.14 and the IC50 was found to be 0.83 µM.
For `CC[C@H](C)[C@H](NC(=O)[C@H](CCCNC(=N)N)NC(=O)[C@H](CC(C)C)NC(=O)[C@@H](N)Cc1ccccc1)C(=O)N[C@@H](CCCNC(=N)N)C(=O)N1CCC[C@@H]1C(=O)N[C@@H](CCCCN)C(=O)O` [compound 12, H-Phe-Leu-Arg-Ile-Arg-D-Pro-Lys-OH], the IC50 in data set [1] is over 10 µM.
For the molecule `CC[C@H](C)[C@H](NC(=O)[C@H](CCCNC(=N)N)NC(=O)[C@H](CC(C)C)NC(=O)[C@@H](N)Cc1ccccc1)C(=O)N[C@H](CCCNC(=N)N)C(=O)N1CCC[C@H]1C(=O)N[C@@H](CCCCN)C(=O)O` [compound 13, H-Phe-Leu-Arg-Ile-D-Arg-Pro-Lys-OH], in data set [1], the “log[IC50], BK receptors, [3H]BK” value is −5.23 ± 0.12 and the IC50 came to 5.9 µM.
Consider `CC[C@@H](C)[C@@H](NC(=O)[C@H](CCCNC(=N)N)NC(=O)[C@H](CC(C)C)NC(=O)[C@@H](N)Cc1ccccc1)C(=O)N[C@@H](CCCNC(=N)N)C(=O)N1CCC[C@H]1C(=O)N[C@@H](CCCCN)C(=O)O` [compound 14, H-Phe-Leu-Arg-D-Ile-Arg-Pro-Lys-OH], for which, in data set [2] (24 h study), the half-life is 3.3 h. The amount remaining at 24 h, 10 mg/mL in data set [2] (rat plasma) was determined as 0%. Also, the IC50 in data set [1] was over 10 µM.
`CC[C@H](C)[C@H](NC(=O)[C@@H](CCCNC(=N)N)NC(=O)[C@H](CC(C)C)NC(=O)[C@@H](N)Cc1ccccc1)C(=O)N[C@@H](CCCNC(=N)N)C(=O)N1CCC[C@H]1C(=O)N[C@@H](CCCCN)C(=O)O` [compound 15, H-Phe-Leu-D-Arg-Ile-Arg-Pro-Lys-OH]: the half-life in data set [2] (24 h study) was 31 h. The molecule further showed a share remaining at 24 h, 10 mg/mL in data set [2] (rat plasma) of 62 ± 25%. Also, in data set [1], the “log[IC50], BK receptors, [3H]BK” value is listed as −6.51 ± 0.19 and the IC50 is 0.31 µM.
In the case of `CC[C@H](C)[C@H](NC(=O)[C@H](CCCNC(=N)N)NC(=O)[C@H](CC(C)C)NC(=O)[C@H](N)Cc1ccccc1)C(=O)N[C@@H](CCCNC(=N)N)C(=O)N1CCC[C@H]1C(=O)N[C@@H](CCCCN)C(=O)O` [compound 17, H-D-Phe-Leu-Arg-Ile-Arg-Pro-Lys-OH], in data set [2] (24 h study), the half-life was 19 h. This molecule had a share remaining at 24 h, 10 mg/mL in data set [2] (rat plasma) of 44 ± 12%. For the same molecule, in data set [1], the “log[IC50], BK receptors, [3H]BK” value is given as −6.60 ± 0.14 and the concentration for half-maximal inhibition (IC50) worked out at 0.25 µM.
As to `CC[C@H](C)[C@H](NC(=O)[C@@H](CCCNC(=N)N)NC(=O)[C@H](CC(C)C)NC(=O)[C@H](N)Cc1ccccc1)C(=O)N[C@@H](CCCNC(=N)N)C(=O)N1CCC[C@H]1C(=O)N[C@@H](CCCCN)C(=O)O` [compound 18, H-D-Phe-Leu-D-Arg-Ile-Arg-Pro-Lys-OH], in data set [1], the “affinity at the BK receptors (in words)” value is reported as “completely abolished affinity” and the IC50 was over 10 µM.
The corresponding values for `CC[C@H](C)[C@H](NC(=O)[C@H](CCCNC(=N)N)NC(=O)[C@@H](CC(C)C)NC(=O)[C@H](N)Cc1ccccc1)C(=O)N[C@@H](CCCNC(=N)N)C(=O)N1CCC[C@H]1C(=O)N[C@@H](CCCCN)C(=O)O` [compound 19, H-D-Phe-D-Leu-Arg-Ile-Arg-Pro-Lys-OH] are “completely abolished affinity” and over 10 µM.
With `CC[C@H](C)[C@H](NC(=O)[C@H](CCCNC(=N)N)NC(=O)[C@H](CC(C)C)NC(=O)[C@H](Cc1ccccc1)NC)C(=O)N[C@@H](CCCNC(=N)N)C(=O)N1CCC[C@H]1C(=O)N[C@@H](CCCCN)C(=O)O` [compound 20, H-NMePhe-Leu-Arg-Ile-Arg-Pro-Lys-OH], the half-life in data set [2] (24 h study) was 15 h. Further, in data set [2] (rat plasma), the amount remaining at 24 h, 10 mg/mL is 31 ± 11%. Besides, in data set [1], the “log[IC50], BK receptors, [3H]BK” value is reported as −6.06 ± 0.14 and the IC50 stood at 0.87 µM.
For the molecule `CC[C@H](C)[C@H](NC(=O)[C@H](CCCNC(=N)N)NC(=O)[C@H](CC(C)C)N(C)C(=O)[C@@H](N)Cc1ccccc1)C(=O)N[C@@H](CCCNC(=N)N)C(=O)N1CCC[C@H]1C(=O)N[C@@H](CCCCN)C(=O)O` [compound 21, H-Phe-NMeLeu-Arg-Ile-Arg-Pro-Lys-OH], the half-life was over 4000 h in data set [2] (24 h study) and 65 h in data set [2] (calculated from a 5 day stability test). In addition, the fraction remaining at 24 h, 10 mg/mL in data set [2] (rat plasma) was 100 ± 16%; in data set [4] (human) it was 96 ± 5%. For the same molecule, in data set [2] (rat plasma), the fraction remaining at 120 h, 10 mg/mL turned out to be 31%. In data set [4] (after a 24 h incubation), the “Intact (%)” value is recorded as “more than 95%”.
For Dyn A-(2–13) [reference compound], in data set [5], the “paw withdrawal latency (Infra-Red test)” value is given as “reduced” and the “paw withdrawal threshold (von Frey filament test)” value is reported as “reduced”.
Regarding H-FLRIR[2Thi]K-OH [compound 9], in data set [1], the “log[IC50], BK receptors, [3H]BK” value is −5.99 ± 0.20 and the IC50 came out at 1 µM.

The values are drawn from paper PMC5689068 (ACS chemical neuroscience, 2016).
